{"source": "ChEMBL document CHEMBL1159012", "about": "“Anti-aids agents, 6. Salaspermic acid, an anti-HIV principle from Tripterygium wilfordii, and the structure-activity correlation with its related compounds” (J Nat Prod, 1992)", "key": {"[1]": {"test_system": "Human immunodeficiency virus 1", "experiment": "Antiviral activity against HIV 3B infected human H9 cells assessed as inhibition of p24 antigen release", "type": "functional", "conditions": "Human immunodeficiency virus 1, 3B, read-out: ED50 (the source's name)", "how_it_was_run": "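H9 lymphocytes (3.5×10^6 cells/ml) exposed to HIV-1 HTLV-IIIB at 0.01-0.1 TCID50/cell for 1 h at 37°, then washed and resuspended at 4×10^5 cells/ml. Mixed with an equal volume of compound diluted in medium and cultured 3 days at 37°. Virus released into the medium measured by p24 antigen capture. EC50 read graphically from a plot of % inhibition versus concentration.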"}, "H9": {"test_system": "H9", "experiment": "Cytotoxicity against human H9 cells", "type": "cell-based", "how_it_was_run": "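Uninfected H9 lymphocytes were handled in parallel with the infected cultures: 1 h mock exposure at 37°, washing, resuspension at 4×10^5 cells/ml, and 3 days at 37° with an equal volume of compound diluted in medium. Cell density was counted with a Coulter counter. IC50 was read graphically from a plot of % inhibition versus concentration.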"}, "[2]": {"target": "T1, Human immunodeficiency virus type 1 reverse transcriptase (Human immunodeficiency virus 1, UniProt Q72547)", "experiment": "Inhibition of HIV1 recombinant reverse transcriptase expressed in Escherichia coli using poly(rA)-oligo(dT) template"}, "[3]": {"target": "T1, Human immunodeficiency virus type 1 reverse transcriptase", "experiment": "Inhibition of HIV1 recombinant reverse transcriptase expressed in Escherichia coli using poly(rG)-oligo(dC) template"}, "[4]": {"target": "T1, Human immunodeficiency virus type 1 reverse transcriptase", "experiment": "Inhibition of HIV1 recombinant reverse transcriptase expressed in Escherichia coli using poly(rC)-oligo(dG) template"}, "[5]": {"target": "Human immunodeficiency virus type 1 reverse transcriptase (Human immunodeficiency virus 1) (UniProt Q72547)", "experiment": "Inhibition of RNAse activity of HIV1 recombinant reverse transcriptase using poly(dT).[3H]poly(rA) template at 100 ug/ml", "how_it_was_run": "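The RNase H activity of purified HIV-1 reverse transcriptase, expressed in E. coli JM109/pKRT2, was assayed with poly(dT)·[3H]poly(rA) as substrate. Compound was tested at 100 µg/ml.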"}, "[6]": {"target": "T1, Human immunodeficiency virus type 1 reverse transcriptase", "experiment": "Inhibition of HIV1 recombinant reverse transcriptase expressed in Escherichia coli using poly(dC)-oligo(dG) template"}, "[7]": {"target": "Human immunodeficiency virus type 1 reverse transcriptase (Human immunodeficiency virus 1) (UniProt Q72547)", "experiment": "Inhibition of HIV1 recombinant reverse transcriptase expressed in Escherichia coli using poly(rU)-oligo(dA) template at 100 ug/ml"}, "[8]": {"target": "T1, Human immunodeficiency virus type 1 reverse transcriptase", "experiment": "Inhibition of HIV1 recombinant reverse transcriptase expressed in Escherichia coli using poly(rU)-oligo(dA) template"}, "[9]": {"target": "Human immunodeficiency virus type 1 reverse transcriptase (Human immunodeficiency virus 1) (UniProt Q72547)", "experiment": "Inhibition of DNA polymerase activity of HIV1 recombinant reverse transcriptase", "how_it_was_run": "(§1)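 Reverse transcriptase purified from E. coli expressing it: HIV-1 from JM109 carrying pKRT2, HIV-2 from a strain bearing pASRT2. HIV-2 enzyme was run with poly(rC)·oligo(dG). EC50 values were reported.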"}, "[10]": {"target": "Human immunodeficiency virus type 1 reverse transcriptase (Human immunodeficiency virus 1) (UniProt Q72547)", "experiment": "Inhibition of HIV1 recombinant reverse transcriptase expressed in Escherichia coli using poly(rG)-oligo(dC) template at 100 ug/ml"}, "[11]": {"experiment": "Inhibition of HIV2 reverse transcriptase using poly(rC)-oligo(dG) template", "design": "species or system Human immunodeficiency virus 2", "how_it_was_run": "as §1"}}, "note": "The source made the active and inactive calls. The calls are words filed in the database; no cut-off is given here.", "data": [{"smiles": "C[C@H]1C(=O)CC[C@@H]2[C@]1(C)CC[C@H]1[C@@]2(C)CC[C@@]2(C)[C@@H]3C[C@@](C)(C(=O)O)CC[C@]3(C)CC[C@]12C", "values": [{"measurement": "EC50", "setting": "[1]", "result": 59, "unit": "µM"}, {"measurement": "IC50", "setting": "H9", "result": 44, "unit": "µM"}]}, {"smiles": "C[C@@H]1[C@@]23CC[C@H]4[C@@](C)(CC[C@@]5(C)[C@@H]6C[C@](C)(C(=O)O)CC[C@]6(C)CC[C@]45C)[C@@H]2C[C@@H](O)[C@@]1(O)OC3", "values": [{"measurement": "EC50", "setting": "[1]", "result": 103, "unit": "µM"}, {"measurement": "IC50", "setting": "H9", "result": 64, "unit": "µM"}]}, {"smiles": "C[C@H]1C(=O)CC[C@@H]2[C@]1(C)CC[C@H]1[C@@]2(C)CC[C@@]2(C)[C@@H]3CC(C)(C)CC[C@]3(C)[C@H](O)C[C@]12C", "values": [{"measurement": "EC50", "setting": "[1]", "result": 2, "unit": "µM"}, {"measurement": "IC50", "setting": "H9", "result": 8, "unit": "µM"}]}, {"smiles": "C[C@H]1C(=O)CC[C@H]2[C@]3(C)CC[C@@]4(C)[C@@H]5CC(C)(C)C(=O)C[C@]5(C)C(=O)C[C@]4(C)[C@H]3C[C@@H](O)[C@]12C", "values": [{"measurement": "EC50", "setting": "[1]", "result": "> 106", "unit": "µM"}, {"measurement": "IC50", "setting": "H9", "result": 106, "unit": "µM"}]}, {"smiles": "C[C@H]1C(=O)CC[C@@H]2[C@]1(C)CC[C@H]1[C@@]2(C)CC[C@@]2(C)[C@@H]3C[C@](C)(CO)CC[C@]3(CO)CC[C@]12C", "values": [{"measurement": "EC50", "setting": "[1]", "result": 11, "unit": "µM"}, {"measurement": "IC50", "setting": "H9", "result": 15, "unit": "µM"}]}, {"smiles": "C[C@H]1C(=O)CC[C@@H]2[C@]1(C)CC[C@H]1[C@@]2(C)CC[C@@]2(C)[C@@H]3CC(C)(C)CC[C@]3(C(=O)O)CC[C@]12C", "values": [{"measurement": "EC50", "setting": "[1]", "result": 15, "unit": "µM"}, {"measurement": "IC50", "setting": "H9", "result": 22, "unit": "µM"}]}, {"smiles": "C[C@H]1C(=O)CC[C@@H]2[C@]1(C)CC[C@H]1[C@@]2(C)CC[C@@]2(C)[C@@H]3CC(C)(C)CC[C@]3(OO)CC[C@]12C", "values": [{"measurement": "EC50", "setting": "[1]", "result": 38, "unit": "µM"}, {"measurement": "IC50", "setting": "H9", "result": 38, "unit": "µM"}]}, {"smiles": "C[C@H]1C(=O)CC[C@@H]2[C@]1(C)CC[C@H]1[C@@]2(C)CC[C@@]2(C)[C@@H]3C[C@@](C)(CO)CC[C@]3(CO)CC[C@]12C", "values": [{"measurement": "EC50", "setting": "[1]", "result": 13, "unit": "µM"}, {"measurement": "IC50", "setting": "H9", "result": 20, "unit": "µM"}]}, {"smiles": "C[C@H]1C(=O)CC[C@@H]2[C@]1(C)CC[C@H]1[C@@]2(C)CC[C@@]2(C)[C@@H]3CC(C)(C)CC[C@]3(CO)CC[C@]12C", "note": "[CANOPHYLLOL]", "values": [{"measurement": "EC50", "setting": "[1]", "result": 4, "unit": "µM"}, {"measurement": "IC50", "setting": "H9", "result": 18, "unit": "µM"}]}, {"smiles": "C[C@H]1C(=O)CC[C@@H]2[C@]1(C)CC[C@H]1[C@@]2(C)CC[C@@]2(C)[C@@H]3C[C@](C)(C(=O)O)CC[C@]3(C)CC[C@]12C", "note": "[MAYTENOIC ACID]", "values": [{"measurement": "EC50", "setting": "[1]", "result": 66, "unit": "µM"}, {"measurement": "IC50", "setting": "H9", "result": 44, "unit": "µM"}]}, {"smiles": "C[C@@H]1[C@@]23CC[C@H]4[C@@](C)(CC[C@@]5(C)[C@@H]6C[C@](C)(C(=O)O)CC[C@]6(C)CC[C@]45C)[C@@H]2CC[C@@]1(O)OC3", "note": "[SALASPERMIC ACID]", "values": [{"measurement": "EC50", "setting": "[2]", "result": 33.8, "unit": "µM"}, {"measurement": "EC50", "setting": "[3]", "result": "> 212", "unit": "µM"}, {"measurement": "EC50", "setting": "[4]", "result": 31.7, "unit": "µM"}, {"measurement": "Activity", "setting": "[5]", "result": "inactive"}, {"measurement": "EC50", "setting": "[6]", "result": 159, "unit": "µM"}, {"measurement": "inhibition", "setting": "[7]", "result": 37, "unit": "%"}, {"measurement": "EC50", "setting": "[8]", "result": "> 212", "unit": "µM"}, {"measurement": "EC50", "setting": "[1]", "result": 10, "unit": "µM"}, {"measurement": "Activity", "setting": "[9]", "result": "Active"}, {"measurement": "inhibition", "setting": "[10]", "result": 4, "unit": "%"}, {"measurement": "EC50", "setting": "[11]", "result": 100, "unit": "µg/mL"}, {"measurement": "IC50", "setting": "H9", "result": 53, "unit": "µM"}]}]}
